Reference: ChEMBL document CHEMBL1124035, “1-Amino-substituted 4-methyl-5H-pyrido[4,3-b]indoles (gamma-carbolines) as tricyclic analogues of ellipticines: a new class of antineoplastic agents” (1988)

Columns and labels:
Mus musculus [1] = test: Median survival day of B16 melanoma infected mice when a dose of 1.25 mg/kg administered intraperitoneally; format: functional; details: route intraperitoneal
How it was run: (§1)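 B16 melanoma in hybrid BD F1 mice. At D0 each mouse was inoculated ip with 0.5 mL of homogenate made from 1 g of tumour in 10 mL of physiological serum. Compounds were given ip daily at the stated doses for 9 days (D1-9), with cis-platinum 0.5 mg/kg under the same schedule as positive control.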

Mus musculus [2] = test: […] in C38 adenocarcinoma cell line when a dose of 75 mg/kg administered intravenously to mice; format: functional, MC-38; details: route intravenous
How it was run: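 C38 colon adenocarcinoma in hybrid BD F1 mice, 10 per test. A standard 3-mm³ tumour fragment was implanted sc. Drugs were given iv at the stated doses on D1 or on D2 + D9, following the Geran et al. NCI protocol.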

Mus musculus [3] = test: Antitumor activity against P388 cells at a dose of 10 mg/kg administered intraperitoneally to P388 leukemia model; format: functional; details: route intraperitoneal
How it was run: (§2)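 Mice were inoculated ip with 10^6 P388 leukemia cells at D0, then given a single ip drug dose on D1. Weight change was recorded. T/C % = median survival day of treated / controls × 100; survivors counted at D30; 10 mice per dose group, 20 controls.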

Mus musculus [4] = test: Weight change in g when a dose of 50 mg/kg intravenous administration to P388 leukemia mice model; format: functional
How it was run: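 Mice (10 per group) were inoculated ip at D0 with 10^6 P388 leukemia cells and given a single iv dose at D1. Read-outs were weight change (g), median survival day, T/C % versus controls and survivors at D30.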

Mus musculus [5] = test: Survivors at day D32 when a dose of 50 mg/kg administered intravenously to C38 adenocarcinoma mice models; 10/10; format: functional; details: route intravenous
How it was run: (§3)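 Hybrid BDF1 mice, 10 per test, were implanted sc with a standard 3-mm³ fragment of C38 colon adenocarcinoma. Drug was given iv either on D1 alone or on D2 and D9. Animals were followed per NCI (Geran) protocol.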

Mus musculus [6] = test: Survivors at day D32 when a dose of 75 mg/kg administered intravenously to C38 adenocarcinoma mice models; 10/10; format: functional; details: route intravenous; how it was run: as §3
Mus musculus [7] = test: Weight change in g when a dose of 20 mg/kg intravenous administration to L1210 leukemia mice model; format: functional
How it was run: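 Mice received 10^5 L1210 leukemia cells ip at D0, then a single iv drug dose at D1. Read-outs were weight change (g), median survival day, T/C % and survivors at D30.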

Mus musculus [8] = test: Antitumor activity against P388 leukemia in mice at a dose of 20 mg/kg administered intraperitoneally; format: functional, organism-based; parameters: dose 20 mg/kg
How it was run: (§4)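 CDF1 hybrid male or female mice, 10 per group, were inoculated ip with 10^6 viable P388 cells on day 0. Drugs in distilled water were given ip (0.1 mL/10 g body weight) daily D1-5. Vehicle, 5-fluorouracil and BD 84 were given the same way. T/C = median survival day of treated / controls × 100; T/C > 128% was significant; cures counted at D60.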

Mus musculus [9] = test: Survivors at day 30 when a dose of 5 mg/kg to P388 leukemia model; 0/10; format: functional
Mus musculus [10] = test: Antitumor activity against C38 adenocarcinoma cells at a dose of 100 mg/kg administered intravenously on D1 to mice; tumor volume at D38 (T/C); details: route intravenous
Mus musculus [11] = test: Median survival day of P388 leukemia infected mice, when a dose of 10 mg/kg administered intraperitoneally; format: functional; details: route intraperitoneal
How it was run: (§5)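 P388 leukaemia in CDF1 hybrid mice, 10 per group. At D0, 10^6 viable cells were inoculated ip, followed by a single ip dose of drug in distilled water on D1. Weight change, median survival day, T/C (treated/control median survival × 100) and survivors at D30 were recorded. Controls were 20 mice.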

Mus musculus [12] = test: Median survival day in P388 cell line when a dose of 20 mg/kg administered intraperitoneally to mice; format: functional; details: route intraperitoneal; how it was run: as §5
Mus musculus [13] = test: Antitumor activity against L1210 cells at a dose of 20 mg/kg administered intravenously to mice; format: functional; details: route intravenous
How it was run: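 P388 (10^6 cells) or L1210 (10^5 cells) leukemia was inoculated ip in mice at D0, followed by a single iv drug treatment on D1. Weight change was recorded. T/C % = median survival day of treated / controls × 100; survivors noted at D30; 10-15 mice per group.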

Mus musculus [14] = test: Survivors at day 30 when a dose of 50 mg/kg administered intravenously to P388 (iv) to L1210 leukemia mice model; format: functional
Mus musculus [15] = test: Survivors at day 60 when a dose of 1.25 mg/kg to B16 melanoma infected when tested in 10 mice; format: functional
Mus musculus [16] = test: Survivors at day 60 when a dose of 5 mg/kg to B16 melanoma infected when tested in 10 mice; format: functional
Mus musculus [17] = test: Antitumor activity against C38 adenocarcinoma cells at a dose of 50 mg/kg administered intravenously on D1 to mice; tumor volume at D38 (T/C); format: functional, MC-38; details: route intravenous
How it was run: (§6)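 Hybrid BD F1 mice, 10 per group, were implanted sc with a standard 3-mm3 C38 colon adenocarcinoma fragment. Drugs were given iv at the stated doses on D1 or on D2 + D9. Read-out was tumor size in treated versus control mice (T/C) at the day stated.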

Mus musculus [18] = test: Antitumor activity against C38 adenocarcinoma model at a dose of 25 mg/kg administered intravenously in mice; tumor volume at D38 (T/C); format: functional; details: route intravenous; how it was run: as §6
Mus musculus [19] = test: Median survival day in B16 melanoma cell line when a dose of 10 mg/kg administered intraperitoneally to mice; format: functional; details: route intraperitoneal; how it was run: as §1
Mus musculus [20] = test: Median survival day in P388 leukemia model when a dose of 40 mg/kg administered intraperitoneally; format: functional; details: route intraperitoneal; how it was run: as §5
Mus musculus [21] = test: Antitumor activity against P388 cells at a dose of 80 mg/kg administered intraperitoneally P388 Leukemia model; format: functional; details: route intraperitoneal; how it was run: as §2
Mus musculus [22] = test: Antitumor activity against P388 cells at a dose of 10 mg/kg administered intraperitoneally P388 Leukemia model; format: functional; details: route intraperitoneal; how it was run: as §2
Mus musculus [23] = test: Antitumor activity against B16 melanoma cells at a dose of 20 mg/kg administered intraperitoneally to mice; format: functional; details: route intraperitoneal
How it was run: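 Hybrid BD F1 mice were inoculated ip at D0 with 0.5 mL of B16 melanoma homogenate (1 g tumor in 10 mL physiological serum). Drugs were given ip daily D1-9. Cisplatin 0.5 mg/kg was the positive control under the same schedule.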

Mus musculus [24] = test: Antitumor activity against P388 leukemia in mice at a dose of 1.25 mg/kg administered intraperitoneally for 5 days; format: functional; details: route intraperitoneal; how it was run: as §4
Mus musculus [25] = test: Antitumor activity against P388 leukemia in mice at a dose of 15 mg/kg administered intraperitoneally for 5 days; format: functional; details: route intraperitoneal; how it was run: as §4
Mus musculus [26] = test: Antitumor activity against P388 leukemia in mice at a dose of 20 mg/kg administered intraperitoneally for 5 days; format: functional; details: route intraperitoneal; how it was run: as §4
Mus musculus [27] = test: Survivors at day 30 when a dose of 40 mg/kg to P388 leukemia model; 0/10; format: functional
Mus musculus [28] = test: Antitumor activity against P388 leukemia in mice at a dose of 30 mg/kg administered intraperitoneally for 5 days; format: functional, organism-based; parameters: dose 30 mg/kg
How it was run: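 CDF1 hybrid male or female mice, 10 per group, were inoculated ip on day 0 with 10^6 viable P388 leukemia cells. Drug in distilled water was given ip (0.1 mL/10 g body weight) daily on days 1-5, with vehicle, 5-fluorouracil and BD 84 controls given the same way. T/C = median survival of treated/controls × 100; T/C > 128% counted as significant.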

## CCN(CC)CCCNc1ncc(C)c2c1c1cc(O)ccc1n2C
Mus musculus [1]
  Median survival day: 32.25
Mus musculus [2]
  Median tumoral volume: 0.97 cm*3
Mus musculus [3]
  T/C: 156%
Mus musculus [4]
  Weight change: -0.7 g
Mus musculus [5]
  Survivors: 10
Mus musculus [6]
  Survivors: 10
Mus musculus [7]
  Weight change: -0.4 g
Mus musculus [8]
  T/C: Toxic
Mus musculus [9]
  Survivors: 0
Mus musculus [10]
  Tumor volume: 36%

## Cc1cnc(NCCCN(C)C)c2c3cc(O)ccc3n(C)c12
Mus musculus [11]
  Median survival day: 19
Mus musculus [12]
  Median survival day: 18.75
Mus musculus [13]
  T/C: 157%
Mus musculus [14]
  Survivors: 1
Mus musculus [15]
  Survivors: 0
Mus musculus [16]
  Survivors: 1
Mus musculus [17]
  Tumor volume: 30%
Mus musculus [18]
  Tumor volume: 0%

## CCN(CC)CCCNc1[nH]cc(C)c2nc3ccc(O)cc3c1-2
Mus musculus [19]
  Median survival day: 56.25
Mus musculus [20]
  Median survival day: 15.9
Mus musculus [21]
  T/C: 20%
Mus musculus [22]
  T/C: 129%
Mus musculus [23]
  T/C: 211%
Mus musculus [24]
  T/C: 153%
Mus musculus [25]
  T/C: 208%
Mus musculus [26]
  T/C: 238%
Mus musculus [27]
  Survivors: 0
Mus musculus [28]
  T/C: Toxic
